Laboratory results as given in the array DNA melting data of Ke et al. (doi:10.1101/2024.01.08.574731).

Tests used:
[1] = melting temperature; fluorescence melt of hairpins on a sequencing array, two-state fit, raised by 9.35 °C to match UV melts; conditions: sodium 0.088 M
Procedure, shortened: (§1)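 On a sequenced MiSeq flow cell, library hairpins with annealed Cy3 and quencher oligos were imaged for Cy3 fluorescence in 2.5 °C steps up to 60 °C, in 50 mM Na-HEPES pH 8.0, 25 mM NaCl. Normalisation used pre-quench Cy3 and control constructs. Bootstrapped two-state fits gave melting temperature and folding enthalpy, combined by inverse variance across four replicates and with fitted temperatures raised by 9.35 °C to match UV melts.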

[2] = folding enthalpy; higher = less favourable; fluorescence melt of hairpins on a sequencing array, two-state fit; conditions: sodium 0.088 M
Procedure, shortened: as §1

GGCATCACGAAAGTGGCC (((..(((....))))))
Tm [1]: 48.2 °C
folding enthalpy [2]: -21.9 kcal/mol

GCACACTCGAAAGAGTGC (((..(((....))))))
Tm [1]: 38 °C
folding enthalpy [2]: -9.86 kcal/mol

GCTCTACGAAAGTAAGC (((.(((....))))))
Tm [1]: 38.7 °C
folding enthalpy [2]: -18.8 kcal/mol

GCCCATGCGAAAGCAGGC (((..(((....))))))
Tm [1]: 50.8 °C
folding enthalpy [2]: -13.8 kcal/mol

GTCTTCGAAAGAAGAGAC ((((((....)))..)))
Tm [1]: 36.5 °C
folding enthalpy [2]: -16.7 kcal/mol

GGTCGGGCGAAAGCCACC (((..(((....))))))
Tm [1]: 34 °C
folding enthalpy [2]: -11.9 kcal/mol

GTCACGGGAAACTGTGAC (((((.(....).)))))
Tm [1]: 54.6 °C
folding enthalpy [2]: -40.1 kcal/mol

GTGGTTGGAAACAATCGC (.(.(((....))).).)
Tm [1]: 35 °C
folding enthalpy [2]: -23.3 kcal/mol

GCGTCAGGAAACCGACGC (((((.(....).)))))
Tm [1]: 58.6 °C
folding enthalpy [2]: -32.9 kcal/mol

GCTAAGCGAAAGCTGAGC (((.(((....))).)))
Tm [1]: 56.1 °C
folding enthalpy [2]: -42.3 kcal/mol

GCCAAAGGAAACCTTGGC (((((.(....).)))))
Tm [1]: 48.1 °C
folding enthalpy [2]: -29 kcal/mol

GTCCCTGGAAACAGGGGC (.(((((....))))).)
Tm [1]: 57.4 °C
folding enthalpy [2]: -27.5 kcal/mol

GACGCCGAAAGGCTGGTC ((((((....)))..)))
Tm [1]: 48 °C
folding enthalpy [2]: -16.1 kcal/mol

GCTTCCGAAAGGACGAGC ((((((....)))..)))
Tm [1]: 37.6 °C
folding enthalpy [2]: -18.8 kcal/mol

GTGCTAGGAAACTAACAC (((.(((....))).)))
Tm [1]: 34.4 °C
folding enthalpy [2]: -27.7 kcal/mol

GATCGAATCCTCGATC ((((((....))))))
Tm [1]: 50.6 °C
folding enthalpy [2]: -41.1 kcal/mol

GAACGCGAAAGCGGGTTC ((((((....)))..)))
Tm [1]: 47.1 °C
folding enthalpy [2]: -11.9 kcal/mol

GGTGTAGGAAACTATACC (((.(((....))).)))
Tm [1]: 42.4 °C
folding enthalpy [2]: -32 kcal/mol

GATCTCAACGGAGATC ((((((....))))))
Tm [1]: 52.3 °C
folding enthalpy [2]: -35 kcal/mol

GTTATGCGAAAGCAAAC (((.(((....))))))
Tm [1]: 36.5 °C
folding enthalpy [2]: -14.3 kcal/mol

GCAAAACCGAAAGGTTGC (((..(((....))))))
Tm [1]: 50 °C
folding enthalpy [2]: -17.7 kcal/mol

GTATGTGGAAACACGTAC (((.(((....))).)))
Tm [1]: 47.1 °C
folding enthalpy [2]: -29.3 kcal/mol

ATCCAGAAATGGAT (((((....)))))
Tm [1]: 41.2 °C
folding enthalpy [2]: -14.3 kcal/mol

GCAGACGAAAGTCGTTGC ((((((....)))..)))
Tm [1]: 50.5 °C
folding enthalpy [2]: -14.1 kcal/mol

GGAATCGAAAGATCCTCC ((((((....)))..)))
Tm [1]: 42.7 °C
folding enthalpy [2]: -21.4 kcal/mol

GAGTTCGGAAACGAACCC (.(((((....))))).)
Tm [1]: 41.5 °C
folding enthalpy [2]: -13.3 kcal/mol

GAACAAGAAATTGTTC ((((((....))))))
Tm [1]: 45.1 °C
folding enthalpy [2]: -26.4 kcal/mol

GTTATCGAAAGATACAAC ((((((....)))..)))
Tm [1]: 23.5 °C
folding enthalpy [2]: -9.31 kcal/mol

GCTGGTGGAAACATCGGC ((.(.((....)).).))
Tm [1]: 43 °C
folding enthalpy [2]: -30.4 kcal/mol

CGCGCGGAAACGCTTGCG ((((((....)))..)))
Tm [1]: 49.4 °C
folding enthalpy [2]: -21.5 kcal/mol

GGTTTGGGAAACCGAATC (.((.((....)).)).)
Tm [1]: 35.3 °C
folding enthalpy [2]: -20.2 kcal/mol

GCGGCGGTCCGC ((((....))))
Tm [1]: 58.7 °C
folding enthalpy [2]: -17.6 kcal/mol

GATTGCGAAAGCACGATC ((((((....)))..)))
Tm [1]: 28.7 °C
folding enthalpy [2]: -7.93 kcal/mol

GTCTCCGAAAGGACTGAC ((((((....)))..)))
Tm [1]: 34.4 °C
folding enthalpy [2]: -14.6 kcal/mol

GCTAGCGGAAACGTTAGC ((((.((....)).))))
Tm [1]: 51.3 °C
folding enthalpy [2]: -34.1 kcal/mol

GTTTCCGGAAACGGAAAC (((((((....)))))))
Tm [1]: 64.6 °C
folding enthalpy [2]: -46.4 kcal/mol

CGAGAACGGAAACGTTCG (((..(((....))))))
Tm [1]: 52.9 °C
folding enthalpy [2]: -25.3 kcal/mol

GCGAGCGAAAGCTCTCGC ((((((....)))..)))
Tm [1]: 52.3 °C
folding enthalpy [2]: -17.4 kcal/mol

GGACGCGAAAGCGAGTCC ((((((....)))..)))
Tm [1]: 55.4 °C
folding enthalpy [2]: -21 kcal/mol

GGTTGGGAAACCAACC ((((((....))))))
Tm [1]: 60.4 °C
folding enthalpy [2]: -42.9 kcal/mol

GCGCGAGGAAACTCGCAC (.(((((....))))).)
Tm [1]: 49.4 °C
folding enthalpy [2]: -11.4 kcal/mol

GGAGCCGAAAGGCTCTCC ((((((....)))..)))
Tm [1]: 56.5 °C
folding enthalpy [2]: -7.29 kcal/mol

GGCTGCGAAAGCAAGGCC ((((((....)))..)))
Tm [1]: 55.8 °C
folding enthalpy [2]: -18.5 kcal/mol

GGTCGTCGAAAGACCACC (((.(((....))).)))
Tm [1]: 45.9 °C
folding enthalpy [2]: -19.8 kcal/mol

GTTTGTGGAAACGTAAAC ((((..(....)..))))
Tm [1]: 29.1 °C
folding enthalpy [2]: -13.6 kcal/mol

GACCGAGGAAACTCGGCC (.(((((....))))).)
Tm [1]: 46.6 °C
folding enthalpy [2]: -15.1 kcal/mol

GAGGCAGCGAAAGCTCTC (((..(((....))))))
Tm [1]: 31.8 °C
folding enthalpy [2]: -10.2 kcal/mol

GCGCGGCGAAAGCAACGC (((..((....))..)))
Tm [1]: 60 °C
folding enthalpy [2]: -15.8 kcal/mol

GAACACGAAAGTGATTC ((((((....))).)))
Tm [1]: 37.2 °C
folding enthalpy [2]: -18.1 kcal/mol

GTTGTAGGAAACTACAGC (.(((((....))))).)
Tm [1]: 42 °C
folding enthalpy [2]: -25.8 kcal/mol

GGGGCCGAAAGGCCGCCC ((((((....)))..)))
Tm [1]: 56.9 °C
folding enthalpy [2]: -9.69 kcal/mol

GATCGACTTGTCGATC ((((((....))))))
Tm [1]: 68.3 °C
folding enthalpy [2]: -43.2 kcal/mol

GCGGTGAGCCGC ((((....))))
Tm [1]: 66.8 °C
folding enthalpy [2]: -23 kcal/mol

GTACTGCGAAAGCATAC (((.(((....))))))
Tm [1]: 36.6 °C
folding enthalpy [2]: -12 kcal/mol

GGAGCTGGAAACAGTTCC (((.(((....))).)))
Tm [1]: 50 °C
folding enthalpy [2]: -37 kcal/mol

GACTTCGGAAACGAAATC ((.((((....)))).))
Tm [1]: 31.9 °C
folding enthalpy [2]: -22.9 kcal/mol

GCGGTCCCCCGC ((((....))))
Tm [1]: 57.7 °C
folding enthalpy [2]: -21.9 kcal/mol

GGATCGCGAAAGCGTTCC (((.(((....))).)))
Tm [1]: 57.8 °C
folding enthalpy [2]: -27.7 kcal/mol

GCGTTATAACGC ((((....))))
Tm [1]: 55.5 °C
folding enthalpy [2]: -30.4 kcal/mol

GATCACTCCTGTGATC ((((((....))))))
Tm [1]: 59.7 °C
folding enthalpy [2]: -33.9 kcal/mol

GCGTGTAGACGC ((((....))))
Tm [1]: 58.5 °C
folding enthalpy [2]: -21.4 kcal/mol

GAGAATGCGAAAGCACTC (((..(((....))))))
Tm [1]: 32 °C
folding enthalpy [2]: -9.82 kcal/mol

GTCAGTCGAAAGACCGAC (((.(((....))).)))
Tm [1]: 47.4 °C
folding enthalpy [2]: -22.1 kcal/mol

GAGAGTGGAAACGTTCTC ((((..(....)..))))
Tm [1]: 33.9 °C
folding enthalpy [2]: -14.4 kcal/mol

GATCGTAACCACGATC ((((((....))))))
Tm [1]: 54.8 °C
folding enthalpy [2]: -35.8 kcal/mol

GATCCCTAGGGGGATC ((((((....))))))
Tm [1]: 60.4 °C
folding enthalpy [2]: -34.8 kcal/mol

GTCTGACGAAAGTCGAC (((.(((....))))))
Tm [1]: 49 °C
folding enthalpy [2]: -16.9 kcal/mol

GCAGTCGAAAGACCTGC ((((((....))).)))
Tm [1]: 51.2 °C
folding enthalpy [2]: -29.9 kcal/mol

GATCTTTTTAAAGATC ((((((....))))))
Tm [1]: 49.6 °C
folding enthalpy [2]: -41.4 kcal/mol

GATCACCGAAAGGTAATC (((.(((....))).)))
Tm [1]: 39.5 °C
folding enthalpy [2]: -20.9 kcal/mol

GTACAACCGAAAGGTTAC (((..(((....))))))
Tm [1]: 29.8 °C
folding enthalpy [2]: -10.7 kcal/mol

GCACGGCGAAAGCTCTGC (((..((....))..)))
Tm [1]: 37.4 °C
folding enthalpy [2]: -21.1 kcal/mol

GCGAAACGAAAGTTGCGC (((.(((....))).)))
Tm [1]: 65.7 °C
folding enthalpy [2]: -35.8 kcal/mol

GTCCTATCGAAAGATGAC (((..(((....))))))
Tm [1]: 23.4 °C
folding enthalpy [2]: -8.25 kcal/mol

GAATCCGAAAGGAGCTTC ((((((....)))..)))
Tm [1]: 41.6 °C
folding enthalpy [2]: -23.6 kcal/mol

GGTTCACGAAAGTGTACC (((.(((....))).)))
Tm [1]: 52.4 °C
folding enthalpy [2]: -36.4 kcal/mol

GTCTATTCGAAAGAAGAC (((..(((....))))))
Tm [1]: 23.8 °C
folding enthalpy [2]: -8.48 kcal/mol

CCGAAGAAATTCGG (((((....)))))
Tm [1]: 46.9 °C
folding enthalpy [2]: -19.2 kcal/mol

GCGAACAATCGC ((((....))))
Tm [1]: 39.9 °C
folding enthalpy [2]: -18.3 kcal/mol

GACTTACGAAAGTATGTC (((.(((....))).)))
Tm [1]: 47.8 °C
folding enthalpy [2]: -32.9 kcal/mol

GGCGCTTCGAAAGAAGCC (((..(((....))))))
Tm [1]: 47.8 °C
folding enthalpy [2]: -9.84 kcal/mol

GCGGAGCGAAAGCTAGGC ((..(((....)))..))
Tm [1]: 41.9 °C
folding enthalpy [2]: -9.5 kcal/mol

GGCTTGGGAAACCAAACC ((.((((....)))).))
Tm [1]: 41 °C
folding enthalpy [2]: -27.8 kcal/mol

GGTACCGCGAAAGCGACC (((..(((....))))))
Tm [1]: 28.1 °C
folding enthalpy [2]: -10.2 kcal/mol

GCTTACGAAAGTACAGC ((((((....))).)))
Tm [1]: 41.4 °C
folding enthalpy [2]: -23.4 kcal/mol

TATGTGAAAACATA (((((....)))))
Tm [1]: 35.3 °C
folding enthalpy [2]: -12.4 kcal/mol

GGAGCCGAAAGGCATCC ((((((....))).)))
Tm [1]: 53.8 °C
folding enthalpy [2]: -14.2 kcal/mol

GATCGCGATTGCGATC ((((((....))))))
Tm [1]: 68.7 °C
folding enthalpy [2]: -34.2 kcal/mol

GCAGGGCGAAAGCTGTGC (((..((....))..)))
Tm [1]: 52.2 °C
folding enthalpy [2]: -21.7 kcal/mol

GTATACGAAAGTAGTAC ((((((....))).)))
Tm [1]: 29.6 °C
folding enthalpy [2]: -11.7 kcal/mol

CGCGGAAGCATCCGCG ((((((....))))))
Tm [1]: 60.3 °C
folding enthalpy [2]: -27.5 kcal/mol

GAACACGGAAACGTGTCC (.(((((....))))).)
Tm [1]: 45.2 °C
folding enthalpy [2]: -11.2 kcal/mol
